The results in this text go back to ChEMBL document CHEMBL4376902, “CN128: A New Orally Active Hydroxypyridinone Iron Chelator” (J Med Chem, 2020).

In one series the target is Cytochrome P450 3A5 (Homo sapiens, UniProt P20815). As to the kind of experiment: Inhibition of CYP3A5 in human liver microsomes. The format is ADME.
Series [1] can be described thus: Toxicity in Sprague-Dawley rat assessed as induction of histopathological changes in bone marrow at 25 to 116 mg/kg, po dosed daily for 4 weeks during chronic 4 week toxicity test. It counts as organism-based. Particulars: in vivo, 672 h; call rule not given here.
A further series deals with Cytochrome P450 2D6 (Homo sapiens, UniProt P10635). As to the kind of experiment: Inhibition of CYP2D6 in human liver microsomes. It counts as ADME. Background: Microsomes from liver hold many membrane-bound enzymes, among them those of drug oxidation.
Series [2] can be described thus: Acid dissociation constant, pKa1 of the compound over pH 1.8 to 11.0 by spectrophotometric titration method. The format is physicochemical. A digest of the protocol:
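Automated spectrophotometric titration with 0.1 M KOH in 0.1 pH-unit steps. Reading accepted as stable when drift was <0.01 pH unit after a 1.5 min incubation. 10 mm path length cuvette. Spectra fitted by computer to obtain the pKa values.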

Series [3] can be described thus: AUC (0 to infinity) in Sprague-Dawley rat at 300 umol/kg, po measured up to 1440 mins by LC/MS/MS analysis. The format is ADME, organism-based. Set-up: dose 300 umol/kg, time infinity, route oral. Particulars: in vivo, 24 h.
Series [4] is described as follows: Drug level in rat adrenal gland at 150 umol/kg, po measured measured up to 6 hrs by LC-MS/MS analysis. The format is ADME, organism-based. The following applies: in vivo. The gist of the method: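 Single oral dose of 150 μmol/kg to SD rats, half male and half female, n=6 per group. Rats decapitated at 10 min, 30 min, 2 h and 6 h. Tissues dissected, saline-washed, weighed and homogenised in acetonitrile/water 1:9 (125 mg/mL). Drug level measured against plasma; mean ± SE.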

Series [5] can be described thus: AUC (0 to infinity) in Sprague-Dawley rat at 75 umol/kg, po measured up to 1440 mins by LC/MS/MS analysis. More on the design: dose 75 umol/kg, route oral, time infinity. It counts as ADME, organism-based. The following applies: in vivo, 24 h.
Series [6] is described as follows: Apparent volume of distribution in Sprague-Dawley rat at 600 umol/kg, po measured up to 1440 mins by LC/MS/MS analysis. The format is ADME, organism-based. Particulars: in vivo, 24 h.
The nature of series [7]: AUC (0 to infinity) in Sprague-Dawley rat at 600 umol/kg, po measured up to 1440 mins by LC/MS/MS analysis. The format is ADME, organism-based. Set-up: dose 600 umol/kg, time infinity, route oral. Particulars: in vivo, 24 h.

Structures are written as SMILES.

Chain of Cytochrome P450 2D6 (P10635 whole entry): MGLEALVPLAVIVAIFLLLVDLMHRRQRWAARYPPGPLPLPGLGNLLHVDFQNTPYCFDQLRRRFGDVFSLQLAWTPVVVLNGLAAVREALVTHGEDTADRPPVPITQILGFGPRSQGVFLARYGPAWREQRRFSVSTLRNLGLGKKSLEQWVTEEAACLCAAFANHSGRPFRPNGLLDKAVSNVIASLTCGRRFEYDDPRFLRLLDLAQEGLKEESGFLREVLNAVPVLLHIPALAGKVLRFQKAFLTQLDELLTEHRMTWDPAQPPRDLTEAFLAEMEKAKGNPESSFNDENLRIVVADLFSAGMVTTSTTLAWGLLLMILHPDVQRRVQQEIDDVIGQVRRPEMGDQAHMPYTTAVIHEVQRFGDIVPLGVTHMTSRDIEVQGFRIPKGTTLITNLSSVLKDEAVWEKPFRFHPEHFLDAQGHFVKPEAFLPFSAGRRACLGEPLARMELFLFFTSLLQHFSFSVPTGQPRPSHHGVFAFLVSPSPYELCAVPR
Chain of Cytochrome P450 3A5 (P20815 whole entry): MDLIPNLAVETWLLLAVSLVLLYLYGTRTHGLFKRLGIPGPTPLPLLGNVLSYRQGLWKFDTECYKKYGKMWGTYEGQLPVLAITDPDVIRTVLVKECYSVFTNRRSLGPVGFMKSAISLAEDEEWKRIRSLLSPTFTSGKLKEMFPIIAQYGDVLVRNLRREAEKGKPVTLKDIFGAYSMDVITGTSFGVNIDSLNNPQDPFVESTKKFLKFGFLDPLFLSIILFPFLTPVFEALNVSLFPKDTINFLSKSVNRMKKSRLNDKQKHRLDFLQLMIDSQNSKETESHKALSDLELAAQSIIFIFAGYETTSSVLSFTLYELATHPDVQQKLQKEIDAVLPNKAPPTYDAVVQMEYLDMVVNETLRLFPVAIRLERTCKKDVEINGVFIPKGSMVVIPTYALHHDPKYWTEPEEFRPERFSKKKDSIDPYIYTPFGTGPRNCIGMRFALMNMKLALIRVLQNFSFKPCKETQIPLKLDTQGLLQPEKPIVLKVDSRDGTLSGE

As a reminder, the IC50 is the concentration at which inhibition is half-maximal. Read a low IC50 as higher potency. As usually defined, the pKa is the pH at which an ionisable group is half protonated. High values mean a group that holds its proton tightly, low ones a group that gives up its proton readily. In general, AUC refers to concentration integrated over time. The low end stands for less exposure, the high end for more exposure. For `Cc1c(O)c(O)cc[n+]1[C@@H](CO)Cc1ccccc1.[Cl-]`, the IC50 against Cytochrome P450 3A5 and against Cytochrome P450 2D6 was more than 200 µM throughout. In addition, in series [1], the Activity entry is “Toxic”. For the same compound, the pKa in series [2] was 3.26. In addition, the results for the AUC in [3], in series [5] and in series [7] were 89800 ng·h/mL, 16400 ng·h/mL and 181000 ng·h/mL, respectively. The Drug uptake result in [4] was “Not Active”. Also, in [6], the Vz is 4.29 L/kg.
